Screening results from PubChem BioAssay.
HNF4A DNA FP – change in binding of human HNF4A to DNA, primary screen, biochemical, fluorescence polarization, FITC-DNA. 1 h. activity change, % at 10 µM. actives 0.3% (n = 360,000); in the data active means activity change above about 30%, passing the limit was not always enough
Target sequence (P41235 whole entry, looked up): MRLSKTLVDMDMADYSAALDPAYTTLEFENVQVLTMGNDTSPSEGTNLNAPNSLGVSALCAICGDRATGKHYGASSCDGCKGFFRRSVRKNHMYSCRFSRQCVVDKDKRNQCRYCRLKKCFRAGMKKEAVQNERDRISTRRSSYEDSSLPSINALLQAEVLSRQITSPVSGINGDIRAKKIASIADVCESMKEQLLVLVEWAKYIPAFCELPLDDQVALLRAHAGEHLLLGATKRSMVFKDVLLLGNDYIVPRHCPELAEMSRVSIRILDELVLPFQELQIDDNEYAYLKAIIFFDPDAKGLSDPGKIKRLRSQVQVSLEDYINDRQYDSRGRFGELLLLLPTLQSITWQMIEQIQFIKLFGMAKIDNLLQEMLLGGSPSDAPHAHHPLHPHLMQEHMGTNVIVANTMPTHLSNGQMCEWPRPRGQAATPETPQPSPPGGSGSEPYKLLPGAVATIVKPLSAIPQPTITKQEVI
ARFGAP1 inhibitor – inhibitors of rat ARFGAP1 GAP activity, primary screen, biochemical, fluorescence polarization, GDP tracer | inhibition, % at 16.5 µM | AID 651572, 2012 | Arfgap1-stimulated ARF1 GTP hydrolysis, GDP FP detection | ADP-ribosylation factor GTPase-activating protein 1 (Rattus norvegicus), Q62848 | actives 0.26% (n = 360,000);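 active means inhibition above a per-plate limit, mean inhibition of low control wells plus 3 SD, cut at about 25% in these data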;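 further: 0% = DMSO wells with enzyme and 100% = wells lacking Arfgap1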
Target sequence (Q62848 1-136 limits assumed): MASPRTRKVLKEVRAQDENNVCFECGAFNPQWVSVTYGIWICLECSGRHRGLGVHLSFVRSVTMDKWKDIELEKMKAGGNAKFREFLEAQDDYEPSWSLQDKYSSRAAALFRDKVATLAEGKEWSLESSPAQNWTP
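Material: rat Arfgap1 GAP domain (His6, aa 1-136), purified enzyme. Also added: human ARF1(Δ1-17)-GTP substrate. Compound dosing: 16.5 µM single point, 1.26% DMSO. Timing: enzyme reaction 120 min at 25 °C after 20 min preincubation. Signal: GDP detection by fluorescence polarization. Read-out basis: percent inhibition of GAP-stimulated GDP formation, scaled between DMSO and no-Arfgap1 medians.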
ASAP1 inh – inhibitors of human ASAP1 ArfGAP activity, primary screen, biochemical, fluorescence polarization; Arf-GAP with SH3 domain, ANK repeat and PH domain-containing protein 1 (Homo sapiens), …; ASAP1-stimulated ARF1 GTP hydrolysis, GDP FP detection; inhibition, % at 16.5 µM; actives 0.19% (n = 360,000); in the data active means inhibition above about 25%;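 further: 0% = vehicle with enzyme and substrate and 100% = no enzyme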
CSN inh – inhibitors of CSN-mediated cullin deneddylation, primary screen, biochemical, fluorescence polarization, uHTS | Purified CSN, SCF-Nedd8-OG deneddylation | actives 0.38% (n = 360,000) | inhibition, % at 12.5 µM | AID 651999, 2013;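 active means pattern-corrected inhibition above about 35%, with an unprinted fluorescence ratio check between 0.5 and 1.5, limit read from the data, passing the limit was not always enough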;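 further: 0% = enzyme with substrate and 100% = substrate without enzyme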
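Detection – fluorescence polarization · System – HEK293T-derived human Csn5 enzyme · Controls – substrate-only high control, full reaction low control · Timing – 90 min, room temperature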
ARFGAP1 inh conf – ARFGAP1 inhibitor hit confirmation, biochemical, fluorescence polarization, triplicate; shares compounds with ARFGAP1 inhibitor; ARFGAP1-stimulated ARF1 GTP hydrolysis, GDP tracer FP; inhibition, % at 16.5 µM; actives 30% (n = 890);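 active means average inhibition over triplicates above the hit cutoff set in the earlier primary screen, cut at about 25% in these data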;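 further: 0% = Arfgap1 plus ARF1-GTP with DMSO and 100% = wells lacking Arfgap1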
CSN5 deneddyl – Csn5 deneddylation inhibitors, confirmation, biochemical, fluorescence polarization, single concentration, SCF-Nedd8OG substrate | shares compounds with CSN inh | Csn5 deneddylation of SCF-Nedd8OG, 90 min | inhibition, % at 16.6 µM | actives 62% (n = 540); in the data active means inhibition above about 50%;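 further: 0% = DMSO with enzyme and 100% = no enzyme wells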
MMP-2 counter – MMP-2 protease inhibition counter-screen, confirmation, counter-screen for CSN deneddylation inhibitor project, biochemical, fluorescence, single concentration | shares compounds with CSN inh | recombinant MMP-2, FRET substrate fluorescence, 60 min | inhibition, % at 16.6 µM | actives 33% (n = 540) | AID 720655, 2013;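 active means corrected plate-normalized z-score of 5 or more, or -5 or less, or inhibition of 15% or more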;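 further: plate controls were DMSO wells with enzyme for no effect and buffer wells lacking MMP-2 for full effect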
Thrombin cntr – blocks bovine thrombin in a CSN deneddylation counter-screen; shares compounds with CSN inh; bovine thrombin cleavage of Ub4-pepOG, fluorescence polarization; inhibition, % at 16.6 µM; actives 49% (n = 540); AID 720656;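 active means inhibition at or above a set limit, with a fluorescence interference ratio between 0.5 and a set maximum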
Active calls of the source: *; x = no result shown; + = active, no number. An excerpt weighted towards active compounds, which were near 0.95% of everything screened.

SMILES	HNF4A DNA FP	ARFGAP1 inhibitor	ASAP1 inh	CSN inh	CSN5 deneddyl	MMP-2 counter	Thrombin cntr	others
Cc1ccc(C2=NN(S(=O)(=O)c3ccccc3)C(c3ccccc3O)C2)cc1 (stereo not drawn)	80*	10	10	61*	57*	0	56*
Cc1ccc(C2(c3ccccc3)NC(=O)N(CC(=O)NC3CCS(=O)(=O)C3)C2=O)cc1C (stereo not drawn)	-1	12	11	-3	x	x	x
COC(=O)c1ccc(Nc2nc(-c3ccncc3)nc3ccccc23)cc1	4	34*	17	3	x	x	x	ARFGAP1 inh conf=34*
CCOc1cc(/C=C2/SC(=S)NC2=O)ccc1OC(=O)c1ccco1	24	-11	11	58*	77*	15*	3
CCC1C/C(=C\c2cc(OC)c(OC)cc2OC)C(=O)/C(=C/c2cc(OC)c(OC)cc2OC)C1 (stereo not drawn)	71*	x	x	35*	64*	-10	48*
COc1ccccc1NS(=O)(=O)c1cc2c(cc1C)NC(=O)CO2	-1	51*	15	5	x	x	x	ARFGAP1 inh conf=6
COc1ccc2c(c1)[C@@H](NC(=O)c1ccncc1)[C@@H]1Cc3ccccc3[C@H]21	x	9	3	x	x	x	x
O=C1Nc2ccc(Br)cc2C12NNc1ccccc1O2 (stereo not drawn)	95	18	9	52*	129*	-15	17*
CCCCn1c(NC(=O)c2ccc(Br)o2)c(S(=O)(=O)c2ccccc2)c2nc3ccccc3nc21	-3	-9	7	48*	101*	-1	-21
O=C(CCCN1C(=O)/C(=C\c2ccco2)SC1=S)Nc1ccc(O)cc1C(=O)O	-39	-16	0	48*	66*	24*	23*
C=CCOc1ccc(Br)cc1/C=C1/SC(=Nc2ccc(C(=O)O)cc2)NC1=O	-3	3	-14	36*	97*	7	4
COc1cccc(C2=NN(C(=O)c3cccs3)C(O)(C(F)(F)F)C2)c1 (stereo not drawn)	0	-6	3	-1	x	x	x
C[C@@H]1OC(C2CCCCC2)N(C)[C@H]2C[C@H]3c4[nH]c5cccc(-c6ccccc6)c5c4CCN3C(=O)[C@@H]12 (stereo partly drawn)	x	-14	7	x	x	x	x
O=C(CSc1nnc(CNC(=O)c2ccccc2F)o1)NCCc1ccccc1	1	-4	-4	1	x	x	x
CC(Sc1nc2ccccc2c(=O)n1CC1CCCO1)C(=O)N(C)c1ccccc1 (stereo not drawn)	2	-6	-7	2	x	x	x
CC(C)N(CC(N)=O)C(=O)c1sc2cc(F)ccc2c1Cl	-2	-1	2	-2	x	x	x
CCNc1nc(NCc2ccccc2)nc(SCC(=O)Nc2ccccc2)n1	2	27*	5	-5	x	x	x	ARFGAP1 inh conf=8
O=C(NCc1cccc(F)c1)c1cccc2c1C(=O)c1ccc(N3CCOCC3)cc1S2(=O)=O	13	2	1	10	x	x	x
CCOC(=O)N1CCN(C(=O)CSc2nc(=O)n3cc(C)ccc3n2)CC1	0	40*	20	0	x	x	x	ARFGAP1 inh conf=38*
Cc1nc(SCc2nc3cc(Cl)c(F)cc3[nH]2)c2oc3ccccc3c2n1	6	-3	13	36*	86*	-4	14
O=C1NC(=S)N/C1=C/C=C/c1ccccc1	1	-19	-20	3	x	x	x
Cc1onc(-c2ccccc2)c1C(=O)N1CCN(C(=O)C(=O)c2cccc(C(F)(F)F)c2)CC1	x	-4	4	x	x	x	x
CCc1n[nH]c(=S)n1/N=C/c1c(O)ccc2ccccc12	-4	1	0	1	x	x	x
COCCN(C(=O)CCC(=O)Nc1ccccn1)C(C(=O)NCCC(C)C)c1ccc(C)cc1 (stereo not drawn)	-5	-1	-4	-3	x	x	x
N#Cc1c(SCC(=O)Nc2nc3ccccc3s2)sc2c(O)cc(=O)[nH]c12	-24	3	1	40*	77*	11	11
SMILES	HNF4A DNA FP	ARFGAP1 inhibitor	ASAP1 inh	CSN inh	CSN5 deneddyl	MMP-2 counter	Thrombin cntr	others
O=Nc1c(-c2cccc([N+](=O)[O-])c2)nc2ncccn12	-5	26*	-13	6	x	x	x	ARFGAP1 inh conf=-10
O=C(O)c1ccc(/C=C2/SC(=S)N(Cc3ccccc3)C2=O)cc1	-4	-8	-10	5	x	x	x
O=C(N[C@H](Cc1ccccc1)C(=O)NCCCN1CCCC1=O)[C@H]1O[C@@H](n2ccc(=O)[nH]c2=O)[C@H](O)[C@@H]1O	x	-10	-4	x	x	x	x
O=C(Nc1ccc(-c2nc3ccccc3[nH]2)cc1)c1ccc2c(c1)OCO2	25	26*	21	15	x	x	x	ARFGAP1 inh conf=32*
CCCCCCCCCCCCCCCC[n+]1cccc2ccccc21	21	-9	-7	36*	65*	17*	-39
CCc1ccc(N=C2NC(=O)/C(=C/c3cc(Br)c(OCC(=O)O)c(OC)c3)S2)cc1	-24	-10	-2	47*	77*	7	-9
Cc1ccnc(Nc2ccc(CCO)cc2)n1	-2	27*	-6	-3	x	x	x	ARFGAP1 inh conf=3
O=C(Nc1cccc(F)c1)c1ccc2c(c1)OCO2	0	2	5	-2	x	x	x
CCOc1ccc(NC(=S)Nc2ccc3nsnc3c2)cc1	6	26*	22	44*	95*	35*	-24	ARFGAP1 inh conf=7
